# Experimental data: ChEMBL document CHEMBL1152469, “Telithromycin resistance in Streptococcus pneumoniae is conferred by a deletion in the leader sequence of erm(B) that increases rRNA methylation” (2008)
# Columns and labels:
# Assay type in all cases: functional
# [1] = tested on: Streptococcus pneumoniae; experiment: Antimicrobial activity against telithromycin-resistant Streptococcus pneumoniae isolate P1501016 by agar dilution method
# In short: (§1)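 Agar dilution MICs per CLSI agar plate preparation, plates containing 5% horse blood, incubated in ambient air 20-24 h; MICs interpreted with CLSI broth microdilution breakpoints (telithromycin ≤1 µg/ml S, 2 I, ≥4 R). Reference strain S. pneumoniae ATCC49619. Induction testing run without and with erythromycin (0.25 µg/ml).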
# [2] = tested on: Streptococcus pneumoniae; experiment: Antimicrobial activity against wild-type Streptococcus pneumoniae PC13 by agar dilution method
# In short: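 Agar dilution MICs on plates prepared per CLSI guidance and containing 5% horse blood. Plates incubated in ambient air for 20-24 h. Interpretation used CLSI broth microdilution breakpoints, with S. pneumoniae ATCC49619 as reference strain.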
# [3] = tested on: Streptococcus pneumoniae; experiment: Increase in lag phase of growth for wild type Streptococcus pneumoniae PC13 assessed as doubling time at 1 ug/ml
# In short: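 Glycerol stocks diluted 1:100 into Tryptone Soya Broth with or without erythromycin 1 µg/ml and incubated at 37°C, 5% CO2. OD600 read every 30 min, and doubling time calculated over exponential growth.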
# [4] = tested on: Streptococcus pneumoniae; experiment: Increase in lag phase of growth for Streptococcus pneumoniae PC13 transformant harboring 136-bp deletion in erm(B) gene assessed as doubling time at 1 ug/ml
# In short: (§2)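 Inoculated from glycerol stocks 1:100 into TSB with or without erythromycin (1 µg/ml), 37°C in 5% CO2. OD600 read every 30 min; doubling time calculated over exponential growth.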
# [5] = tested on: Streptococcus pneumoniae; experiment: Increase in dimethylation at position A2058 of 23S rRNA of Streptococcus pneumoniae PC13 transformant harboring 136-bp deletion in erm(B) gene at 0.25 ug/ml by phosphorimager scanning relative to baseline
# In short: (§3)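 Cells grown in TSB at 37°C, 5% CO2 to OD600 0.2, untreated or with telithromycin (0.008 µg/ml) or erythromycin (0.25 µg/ml), three cultures per condition. Total RNA extracted. Primer extension across G2061-U2079 of 23S rRNA on 1.5 pmol rRNA with reverse transcriptase, ddGTP mix in test samples, done in triplicate. Products run on denaturing polyacrylamide gels, quantified by phosphorimager as % A2058 dimethylation.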
# [6] = tested on: Streptococcus pneumoniae; experiment: Increase in lag phase of growth for telithromycin-resistant Streptococcus pneumoniae isolate P1501016 assessed as doubling time at 1 ug/ml; in short: as §2
# [7] = tested on: Streptococcus pneumoniae; experiment: Increase in dimethylation at position A2058 of 23S rRNA of Streptococcus pneumoniae isolate P1501016 at 0.25 ug/ml by phosphorimager scanning relative to baseline
# In short: (§4)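 Cells grown in Tryptone Soya Broth at 37°C, 5% CO2 to OD600 0.2, either untreated, with telithromycin 0.008 µg/ml, or with erythromycin 0.25 µg/ml. Total RNA extracted. A primer complementary to 23S rRNA G2061-U2079 was extended by reverse transcriptase on 1.5 pmol rRNA with dTTP, dCTP and ddGTP. Triplicate reactions run on denaturing gels beside a sequencing ladder and quantified by phosphorimager.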
# [8] = tested on: Streptococcus pneumoniae; experiment: Increase in erm(B) mRNA expression in Streptococcus pneumoniae […] transformant harboring 136-bp deletion in erm(B) gene at 0.25 ug/ml by qRT-PCR relative to baseline
# In short: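 Strains grown in TSB at 37°C, 5% CO2 to OD600 0.2, untreated or with erythromycin (0.25 µg/ml), three cultures per condition. Cells stabilised in RNAProtect before RNA extraction. erm(B) mRNA quantified relative to the untreated culture. Means compared by paired t test at the 95% level.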
# [9] = tested on: Streptococcus pneumoniae; experiment: Increase in erm(B) mRNA expression in wild type Streptococcus pneumoniae PC13 at 0.25 ug/ml by qRT-PCR relative to baseline
# In short: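 Cultures grown in triplicate in Tryptone Soya Broth at 37°C, 5% CO2 to OD600 0.2, without antibiotic or with erythromycin 0.25 µg/ml. Cells stabilised in RNAProtect, then RNA extracted for relative quantification of erm(B) mRNA against untreated cells.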
# [10] = tested on: Streptococcus pneumoniae; experiment: Increase in dimethylation at position A2058 of 23S rRNA of Streptococcus pneumoniae isolate P1501016 at 0.008 ug/ml by phosphorimager scanning relative to baseline; in short: as §4
# [11] = tested on: Streptococcus pneumoniae; experiment: Increase in dimethylation at position A2058 of 23S rRNA of wild type Streptococcus pneumoniae PC13 at 0.25 ug/ml by phosphorimager scanning relative to baseline; in short: as §4
# [12] = tested on: Streptococcus pneumoniae; experiment: Increase in dimethylation at position A2058 of 23S rRNA of wild type Streptococcus pneumoniae PC13 at 0.008 ug/ml by phosphorimager scanning relative to baseline; in short: as §4
# [13] = tested on: Streptococcus pneumoniae; experiment: Increase in dimethylation at position A2058 of 23S rRNA of Streptococcus pneumoniae PC13 transformant harboring 136-bp deletion in erm(B) gene at 0.008 ug/ml by phosphorimager scanning relative to baseline; in short: as §3
# [14] = tested on: Streptococcus pneumoniae; experiment: Increase in erm(B) mRNA expression in wild-type Streptococcus pneumoniae PC13 at 0.008 ug/ml by qRT-PCR relative to baseline
# In short: (§5)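 Cells grown in Tryptone Soya Broth at 37°C, 5% CO2 to OD600 0.2, in triplicate cultures per strain, without antibiotic or with telithromycin 0.008 µg/ml (erythromycin 0.25 µg/ml as a further condition). Cultures were then stabilised in RNAProtect Bacteria Reagent and pelleted. Total RNA was extracted and erm(B) mRNA quantified relative to untreated cultures.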
# [15] = tested on: Streptococcus pneumoniae; experiment: Increase in erm(B) mRNA expression in Streptococcus pneumoniae PC13 transformant harboring 136-bp deletion in erm(B) gene at 0.008 ug/ml by qRT-PCR relative to baseline; in short: as §5
# [16] = tested on: Streptococcus pneumoniae; experiment: Antimicrobial activity against Streptococcus pneumoniae PC13 transformant harboring 136-bp deletion in erm(B) gene by agar dilution method; in short: as §1
smiles,measurement,setting,value
CC[C@H]1OC(=O)[C@H](C)[C@@H](O[C@H]2C[C@@](C)(OC)[C@@H](O)[C@H](C)O2)[C@H](C)[C@@H](O[C@@H]2O[C@H](C)C[C@H](N(C)C)[C@H]2O)[C@](C)(OC)C[C@@H](C)C(=O)[C@H](C)[C@@H](O)[C@]1(C)O [CLARITHROMYCIN],MIC,[1],> 256 µg/mL
same,MIC,[2],> 256 µg/mL
CCC[C@@H]1C[C@@H](C(=O)N[C@@H]([C@H]2O[C@H](SC)[C@H](O)[C@@H](O)[C@H]2O)[C@H](C)Cl)N(C)C1 [CLINDAMYCIN],MIC,[1],> 256 µg/mL
same,MIC,[2],> 256 µg/mL
CC[C@H]1OC(=O)[C@H](C)[C@@H](O[C@H]2C[C@@](C)(OC)[C@@H](O)[C@H](C)O2)[C@H](C)[C@@H](O[C@@H]2O[C@H](C)C[C@H](N(C)C)[C@H]2O)[C@](C)(O)C[C@@H](C)C(=O)[C@H](C)[C@@H](O)[C@]1(C)O [ERYTHROMYCIN],Activity,[3],53 min
same,Activity,[4],52.5 min
same,Activity,[5],72%
same,MIC,[1],> 256 µg/mL
same,Activity,[6],43.3 min
same,Activity,[7],68%
same,MIC,[2],> 256 µg/mL
same,fold change (FC),[8],4.98
same,fold change (FC),[9],2.57
CC[C@H]1OC(=O)[C@H](C)C(=O)[C@H](C)[C@@H](O[C@@H]2O[C@H](C)C[C@H](N(C)C)[C@H]2O)[C@](C)(OC)C[C@@H](C)C(=O)[C@H](C)[C@H]2N(CCCCn3cnc(-c4cccnc4)c3)C(=O)O[C@]12C [TELITHROMYCIN],Activity,[10],66%
same,Activity,[11],46%
same,Activity,[12],29%
same,MIC,[1],8 µg/mL
same,Activity,[13],64%
same,fold change (FC),[14],0.66
same,fold change (FC),[15],1.31
same,MIC,[16],16 µg/mL
same,MIC,[2],0.06 µg/mL
CN(C)[C@@H]1C(O)=C(C(N)=O)C(=O)[C@@]2(O)C(O)=C3C(=O)c4c(O)cccc4[C@@](C)(O)[C@H]3C[C@@H]12 [TETRACYCLINE],MIC,[1],4 µg/mL
same,MIC,[16],16 µg/mL
same,MIC,[2],16 µg/mL
